The values that follow come from paper PMC9977399 (Chemical Science, 2023).

The subject of experiment [1] is lamin A processing in staurosporine-treated Jurkat T cells. The experiment can be described thus: western blot of lamin A processing upon inhibitor treatment. In kind it is cell-based, human. The following applies: inhibitor 5 or 25 μM, 2 h preincubation, staurosporine 5 μM, 4 h. In a few lines:
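Low-passage Jurkat T cells (100000 per 0.5 mL) were pretreated 2 h with inhibitor (5 or 25 μM, 1% DMSO; control 1% DMSO), then given staurosporine 5 μM for 4 or 8 h. Lysates were boiled in SDS/DTT and run on 4–12% Bis-Tris SDS–PAGE, then nitrocellulose, blocked with 2% BSA/TBS-T. Primary antibodies (caspase 3, PARP, caspase 6, lamin A/C; 1:1000, overnight 4 °C) were followed by fluorescent secondaries. Bands were quantified from 700/800 nm scans.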

Experiment [2] addresses T1, caspase 6 (Homo sapiens, UniProt P55212).
T1 sequence (P55212 24-179 limits assumed): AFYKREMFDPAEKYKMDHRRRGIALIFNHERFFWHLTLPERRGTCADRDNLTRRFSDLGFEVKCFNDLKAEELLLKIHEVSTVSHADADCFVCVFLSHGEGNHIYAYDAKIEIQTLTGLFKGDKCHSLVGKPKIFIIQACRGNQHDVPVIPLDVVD
T1 sequence (P55212 194-293 limits assumed): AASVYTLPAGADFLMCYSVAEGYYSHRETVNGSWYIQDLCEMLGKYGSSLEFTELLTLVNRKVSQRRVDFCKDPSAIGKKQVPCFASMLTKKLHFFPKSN
The experiment can be described thus: kinetic of AIE substrates. In kind it is biochemical. Conditions: caspases 3 and 6 at 10 nM or 50 nM, ex 312/em 450 nm, 30 min. The essentials: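 Recombinant human caspases 3 and 6 were active-site titrated with zVAD-fmk and used at 10 or 50 nM. Buffer: 10% w/v sucrose, 20 mM PIPES, 10 mM NaCl, 1 mM EDTA, 10 mM DTT, pH 7.2–7.4. Enzyme was preincubated 15 min, then added to AIE substrates from DMSO at varied final concentrations, 37 °C. Relative hydrolysis rate came from the linear fluorescence segment. At least three replicates, mean ± SD.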

In experiment [3] the target is T1, caspase 6. Briefly: kobs/I inhibition parameter of AOMK inhibitors. Format: biochemical. Conditions: substrate Ac-VEID-ACC 100 μM, 37 °C. The essentials:
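Recombinant human caspase 6 was active-site titrated with zVAD-fmk and preactivated 15 min at 37 °C in sucrose/PIPES/NaCl/EDTA/DTT buffer, pH 7.2–7.4. Serial inhibitor dilutions with substrate were pre-equilibrated 15 min at 37 °C, then enzyme was added. ACC fluorescence (ex 355/em 460 nm) was read for 30 min from start under pseudo-first-order conditions. Second-order kobs/I: at least three independent runs, mean ± SD.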

The next experiment deals with caspase 8 (Homo sapiens, UniProt Q14790). The experiment can be described thus: kobs/I inhibition parameter of AOMK inhibitors. Format: biochemical. Conditions: substrate Ac-LEHD-ACC 100 μM, 37 °C. The essentials:
(§1)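 Recombinant human caspases 8, 9 or 10 were active-site titrated with zVAD-fmk and preactivated 15 min at 37 °C. Buffer: sucrose/PIPES/NaCl/EDTA/DTT, pH 7.2–7.4, plus 0.75 M sodium citrate to dimerise. Inhibitor dilutions were mixed with substrate and held 15 min at 37 °C before enzyme addition. Fluorescence (ex 355/em 460 nm) was followed 30 min; pseudo-first-order kobs/I from ≥3 experiments, mean ± SD.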

The next experiment deals with T2, caspase 9 (Homo sapiens, UniProt P55211).
T2 sequence (P55211 1-315 limits assumed): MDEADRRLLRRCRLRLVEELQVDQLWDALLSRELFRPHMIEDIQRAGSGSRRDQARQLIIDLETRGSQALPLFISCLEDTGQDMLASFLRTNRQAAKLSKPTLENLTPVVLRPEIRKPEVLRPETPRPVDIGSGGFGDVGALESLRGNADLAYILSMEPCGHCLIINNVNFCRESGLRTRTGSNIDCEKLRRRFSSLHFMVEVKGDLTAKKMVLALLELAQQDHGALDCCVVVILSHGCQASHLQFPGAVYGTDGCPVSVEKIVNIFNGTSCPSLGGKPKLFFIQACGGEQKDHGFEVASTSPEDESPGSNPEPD
T2 sequence (P55211 331-416 limits assumed): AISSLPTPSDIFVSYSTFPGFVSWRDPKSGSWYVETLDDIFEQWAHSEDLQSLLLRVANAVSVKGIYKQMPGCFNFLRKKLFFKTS
Briefly: kobs/I inhibition parameter of AOMK inhibitors. Format: biochemical. Conditions: substrate Ac-LEHD-ACC 100 μM, 37 °C. The essentials:
as §1

The next experiment has as its target T3, caspase 10 (Homo sapiens, UniProt Q92851).
T3 sequence (Q92851 220-415 limits assumed): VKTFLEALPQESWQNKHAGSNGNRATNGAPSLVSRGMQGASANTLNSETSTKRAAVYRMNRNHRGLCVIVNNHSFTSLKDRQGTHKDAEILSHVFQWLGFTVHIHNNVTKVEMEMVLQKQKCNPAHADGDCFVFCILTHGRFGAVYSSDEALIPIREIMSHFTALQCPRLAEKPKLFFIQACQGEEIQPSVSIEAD
T3 sequence (Q92851 416-521 limits assumed): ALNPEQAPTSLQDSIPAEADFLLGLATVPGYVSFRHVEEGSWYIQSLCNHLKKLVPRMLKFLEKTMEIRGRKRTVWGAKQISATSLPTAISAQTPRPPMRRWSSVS
The experiment can be described thus: kobs/I inhibition parameter of AOMK inhibitors. Format: biochemical. Conditions: substrate Ac-LEHD-ACC 100 μM, 37 °C. The essentials:
as §1

Experiment [4] deals with lamin A processing in staurosporine-treated Jurkat T cells. Briefly: mass cytometry, anti-lamin A. In kind it is cell-based, human. The following applies: inhibitor 5 or 25 μM, 2 h preincubation, staurosporine 5 μM, 4 h. In a few lines: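 Jurkat T cells (1,000,000 per 0.5 mL) were pretreated 2 h with inhibitor (5 or 25 μM), then given staurosporine 5 μM for 4 h. Cells were fixed in 4% PFA (20 min, 4 °C), Perm-S permeabilised and stained 2 h RT with metal-tagged antibodies (lamin A 142Nd, cleaved PARP 143Nd, caspase 6 159Tb, cleaved caspase 3 172Yb). Ir191/193 DNA stain followed; CyTOF acquisition within 12 h.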

caspase 8, sequence (Q14790 217-374 limits assumed): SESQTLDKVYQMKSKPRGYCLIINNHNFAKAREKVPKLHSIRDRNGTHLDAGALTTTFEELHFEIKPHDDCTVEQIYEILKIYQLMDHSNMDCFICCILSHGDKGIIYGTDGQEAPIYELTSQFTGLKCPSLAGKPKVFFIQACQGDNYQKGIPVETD
caspase 8, sequence (Q14790 385-479 limits assumed): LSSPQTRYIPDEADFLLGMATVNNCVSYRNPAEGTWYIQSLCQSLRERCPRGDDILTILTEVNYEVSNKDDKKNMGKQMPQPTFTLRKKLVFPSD

Turning to Ac-EVEID-AOMK, in experiment [1], the “prevention of lamin A cleavage (western blot)” value (shortened to “prevention of lamin A cleavage”) was “only partially effective in preventing lamin A cleavage”.

With Ac-EVEID-K(T PE )-NH2 [Ac-EVEID-K-TPE], at caspase 6 [2], the “selectivity for caspase 6 over caspase 3 (AIE substrate hydrolysis)” value was “very high selectivity over caspase 3”.

Consider Ac-EVEhFD-AOMK, for which, at caspase 6 [3], the “potency toward caspase 6 (kobs/I, in words)” value is given as “most potent inhibitors of caspase 6”. Moreover, the “prevention of lamin A cleavage” value in experiment [1] is reported as “only partially effective in preventing lamin A cleavage”.

Turning to Ac-hFVEID-AOMK, the “potency toward caspase 6 (kobs/I, in words)” value at caspase 6 [3] is “most potent inhibitors of caspase 6”. The “inhibition of apical caspase 8 (in words)” value against caspase 8 was “poor inhibitor”. For the same substance, the “inhibition of apical caspase 9 (in words)” value against caspase 9 is listed as “poor inhibitor”. On caspase 10, the “inhibition of apical caspase 10 (in words)” value is on record as “poor inhibitor”. In addition, the “prevention of lamin A cleavage” value in experiment [1] was “largely prevent lamin A”. In addition, the “effect on lamin A processing (mass cytometry)” value in experiment [4] is listed as “efficiently block lamin A processing”.
